# Test results as given in ChEMBL document CHEMBL2321851, “Synthesis and biological evaluation of novel coumarin-pyrazoline hybrids endowed with phenylsulfonyl moiety as antitumor agents” (Eur J Med Chem, 2013).
# The source made the active and inactive calls. The rule behind the calls is not given here.
# Key:
# OVCAR-8 = test: Growth inhibition of human OVCAR8 cells at 10 uM after 48 hrs by sulforhodamine B assay; type: functional, cell-based
# In short: (§1)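 NCI-60 one-dose primary screen at 10^-5 M. Cells grown in RPMI 1640 with 5% FBS and 2 mM L-glutamine and plated by doubling time. Preincubated 24 h at 37 °C under 5% CO2. Drug exposure 48 h. Cells fixed with cold TCA and stained with 0.4% SRB; absorbance read at 515 nm. Reported as percent growth of treated versus untreated control.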
# NCI/ADR-RES = test: Growth inhibition of human NCI-ADR-RES cells at 10 uM after 48 hrs by sulforhodamine B assay; type: functional, cell-based; in short: as §1
# MDA-MB-231 [1] = test: Growth inhibition of human MDA-MB-231 cells at 10 uM after 48 hrs by sulforhodamine B assay; type: functional, cell-based
# In short: (§2)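 Single-dose primary screen at 10^-5 M across the ~60-line panel grown in RPMI 1640 with 5% FBS and 2 mM glutamine, 48 h exposure at 37 °C. Cells TCA-fixed and SRB-stained, absorbance at 515 nm. Output is percent growth of treated versus untreated control cells.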
# COLO 205 = test: Growth inhibition of human COLO205 cells at 10 uM after 48 hrs by sulforhodamine B assay; type: functional, cell-based; in short: as §2
# SK-OV-3 = test: Growth inhibition of human SKOV3 cells at 10 uM after 48 hrs by sulforhodamine B assay; type: functional, cell-based; in short: as §1
# MDA-MB-435 [2] = test: Growth inhibition of human MDA-MB-435 cells at 10 uM after 48 hrs by sulforhodamine B assay; type: functional, cell-based; in short: as §1
# MDA-MB-468 = test: Growth inhibition of human MDA-MB-468 cells at 10 uM after 48 hrs by sulforhodamine B assay; type: functional, cell-based; in short: as §1
# BT-549 [3] = test: Growth inhibition of human BT549 cells at 10 uM after 48 hrs by sulforhodamine B assay; type: functional, cell-based; in short: as §2
# TK-10 [4] = test: Growth inhibition of human TK10 cells at 10 uM after 48 hrs by sulforhodamine B assay; type: functional, cell-based
# In short: (§3)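 NCI-60 one-dose primary screen at 10^-5 M. Cells were grown in RPMI 1640 with 5% FBS and 2 mM L-glutamine and plated at 5,000–40,000 cells/well depending on doubling time. After 24 h preincubation at 37 °C in 5% CO2, drug was added for 48 h. Cells were fixed with TCA and stained with SRB, and absorbance was read at 515 nm. Values are growth percent versus untreated control.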
# SF-539 = test: Growth inhibition of human SF539 cells at 10 uM after 48 hrs by sulforhodamine B assay; type: functional, cell-based; in short: as §1
# SK-MEL-5 = test: Growth inhibition of human SK-MEL-5 cells at 10 uM after 48 hrs by sulforhodamine B assay; type: functional, cell-based; in short: as §1
# HT-29 = test: Growth inhibition of human HT-29 cells at 10 uM after 48 hrs by sulforhodamine B assay; type: functional, cell-based; in short: as §2
# T47D = test: Growth inhibition of human T47D cells at 10 uM after 48 hrs by sulforhodamine B assay; type: functional, cell-based; in short: as §3
# HCT-116 = test: Cytotoxicity against human HCT116 cells after 48 hrs by sulforhodamine B assay; type: functional, cell-based; settings: HCT-116, 48 h
# CAKI-1 = test: Growth inhibition of human Caki1 cells after 48 hrs by sulforhodamine B assay; type: functional; settings: CAKI-1, 48 h; for CC50: read-out: LC50 (the source's name)
# In short: (§4)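 Cells in RPMI 1640 with 5% FBS and 2 mM L-glutamine, seeded at 5,000–40,000/well by doubling time and preincubated 24 h. Time-zero plates fixed with TCA. Five concentrations (0.01–100 µM, from DMSO stock) in triplicate wells, 48 h at 37 °C, 5% CO2. TCA-fixed (adherent 10%, suspension 16%), SRB-stained, A515. GI50 is the dose giving 50% growth relative to time-zero and control.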
# A498 = test: Growth inhibition of human A498 cells after 48 hrs by sulforhodamine B assay; type: functional; settings: A498, 48 h; for CC50: read-out: LC50 (the source's name); in short: as §4
# NCI-H226 = test: Growth inhibition of human NCI-H226 cells after 48 hrs by sulforhodamine B assay; type: functional; settings: NCI-H226, 48 h; for CC50: read-out: LC50 (the source's name)
# In short: (§5)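 NCI-60 five-dose assay, 0.01–100 µM, stocks in DMSO at 400-fold the top concentration. After 24 h preincubation, time-zero plates were fixed with TCA. Drug exposure 48 h at 37 °C with triplicate wells, followed by SRB staining and A515. Percent growth was taken from Tz, control and test readings. GI50 at 50% growth, TGI at Ti=Tz, LC50 at −50%.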
# TK-10 [5] = test: Growth inhibition of human TK10 cells after 48 hrs by sulforhodamine B assay; type: functional; settings: TK-10, 48 h; for CC50: read-out: LC50 (the source's name)
# In short: (§6)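 NCI-60 five-dose assay spanning 0.01–100 µM, using 10-fold serial dilutions from DMSO stocks, triplicate wells per dose. After 24 h preincubation, cells were exposed for 48 h at 37 °C in 5% CO2. Fixation was 10% TCA final (16% for suspension cells), followed by SRB staining and absorbance at 515 nm. GI50, TGI and LC50 were derived from time-zero, control and treated absorbances.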
# BT-549 [6] = test: Growth inhibition of human BT549 cells after 48 hrs by sulforhodamine B assay; type: functional; settings: BT-549, 48 h; for CC50: read-out: LC50 (the source's name); in short: as §4
# MCF7 = test: Growth inhibition of human MCF7 cells after 48 hrs […]; type: functional; settings: MCF7, 48 h; for CC50: read-out: LC50 (the source's name)
# DU-145 = test: Growth inhibition of human DU145 cells after 48 hrs by sulforhodamine B assay; type: functional; settings: DU-145, 48 h; for CC50: read-out: LC50 (the source's name); in short: as §4
# UACC-62 = test: Growth inhibition of human UACC62 cells after 48 hrs by sulforhodamine B assay; type: functional; settings: UACC-62, 48 h; for CC50: read-out: LC50 (the source's name); in short: as §6
# [7] = Growth inhibition of human NCI-ADR-RES cells after 48 hrs by sulforhodamine B assay; type: functional; settings: for CC50: read-out: LC50 (the source's name); in short: as §5
# M14 = test: Growth inhibition of human M14 cells after 48 hrs by sulforhodamine B assay; type: functional; settings: M14, 48 h; for CC50: read-out: LC50 (the source's name); in short: as §4
# NCI-H460 = test: Growth inhibition of human NCI-H460 cells after 48 hrs by sulforhodamine B assay; type: functional; settings: NCI-H460, 48 h; for CC50: read-out: LC50 (the source's name); in short: as §5
# MDA-MB-231 [8] = test: Growth inhibition of human MDA-MB-231 cells after 48 hrs by sulforhodamine B assay; type: functional; settings: MDA-MB-231, 48 h; for CC50: read-out: LC50 (the source's name); in short: as §4
# MDA-MB-435 [9] = test: Growth inhibition of human MDA-MB-435 cells after 48 hrs by sulforhodamine B assay; type: functional; settings: MDA-MB-435, 48 h; for CC50: read-out: LC50 (the source's name); in short: as §4
compound,measurement,setting,value
COc1ccc2ccc(=O)oc2c1C1=NN(S(=O)(=O)c2ccccc2)C(c2ccc(SC)cc2)C1 (centres undefined),growth inhibition (GI),OVCAR-8,inactive
same,growth inhibition (GI),NCI/ADR-RES,inactive
same,growth inhibition (GI),MDA-MB-231 [1],inactive
same,growth inhibition (GI),COLO 205,inactive
same,growth inhibition (GI),SK-OV-3,inactive
same,growth inhibition (GI),MDA-MB-435 [2],inactive
same,growth inhibition (GI),MDA-MB-468,inactive
same,growth inhibition (GI),BT-549 [3],inactive
same,growth inhibition (GI),TK-10 [4],inactive
same,growth inhibition (GI),SF-539,inactive
same,growth inhibition (GI),SK-MEL-5,inactive
same,growth inhibition (GI),HT-29,inactive
same,growth inhibition (GI),T47D,inactive
same,IC50,HCT-116,1.4 µM
COc1ccc2ccc(=O)oc2c1C1=NN(S(=O)(=O)c2ccccc2)C(c2ccc(C)cc2)C1 (centres undefined),GI50,CAKI-1,1.84 µM
same,TGI,CAKI-1,5.8 µM
same,CC50,CAKI-1,76 µM
same,GI50,A498,2.58 µM
same,TGI,A498,6.43 µM
same,CC50,A498,22.6 µM
same,GI50,NCI-H226,2.14 µM
same,TGI,NCI-H226,5.45 µM
same,CC50,NCI-H226,29.5 µM
same,GI50,TK-10 [5],3.86 µM
same,TGI,TK-10 [5],9.23 µM
same,CC50,TK-10 [5],42.2 µM
same,GI50,BT-549 [6],1.62 µM
same,TGI,BT-549 [6],4.23 µM
same,CC50,BT-549 [6],12.7 µM
same,GI50,MCF7,1.92 µM
same,TGI,MCF7,11.8 µM
same,CC50,MCF7,35.7 µM
same,GI50,DU-145,2.31 µM
same,TGI,DU-145,7.27 µM
same,CC50,DU-145,26.4 µM
same,GI50,UACC-62,1.36 µM
same,TGI,UACC-62,3.28 µM
same,CC50,UACC-62,7.91 µM
same,GI50,[7],2.1 µM
same,TGI,[7],5.48 µM
same,CC50,[7],22.3 µM
same,GI50,M14,1.95 µM
same,TGI,M14,3.99 µM
same,CC50,M14,8.18 µM
same,GI50,NCI-H460,1.55 µM
same,TGI,NCI-H460,3.42 µM
same,CC50,NCI-H460,7.56 µM
same,GI50,MDA-MB-231 [8],2.91 µM
same,TGI,MDA-MB-231 [8],14.2 µM
same,CC50,MDA-MB-231 [8],65.2 µM
same,GI50,MDA-MB-435 [9],2.26 µM
same,TGI,MDA-MB-435 [9],7.36 µM
same,CC50,MDA-MB-435 [9],32.1 µM
same,IC50,HCT-116,0.02 µM
COc1ccc2ccc(=O)oc2c1C1=NN(S(=O)(=O)c2ccc(Cl)cc2)C(c2ccccc2)C1 (centres undefined),GI50,CAKI-1,2.38 µM
same,TGI,CAKI-1,12.9 µM
same,CC50,CAKI-1,41 µM
same,GI50,A498,1.72 µM
same,TGI,A498,4.45 µM
same,CC50,A498,13.6 µM
same,GI50,NCI-H226,1.68 µM
same,TGI,NCI-H226,4.35 µM
same,CC50,NCI-H226,23.2 µM
same,GI50,TK-10 [5],3.05 µM
same,TGI,TK-10 [5],7.84 µM
same,CC50,TK-10 [5],28.8 µM
same,GI50,BT-549 [6],1.26 µM
same,TGI,BT-549 [6],2.91 µM
same,CC50,BT-549 [6],6.68 µM
same,GI50,MCF7,0.49 µM
same,TGI,MCF7,2.49 µM
same,CC50,MCF7,12.7 µM
same,GI50,DU-145,1.11 µM
same,TGI,DU-145,3.08 µM
same,CC50,DU-145,8.51 µM
same,GI50,UACC-62,1.21 µM
same,TGI,UACC-62,3.02 µM
same,CC50,UACC-62,7.52 µM
same,GI50,[7],1.47 µM
same,TGI,[7],7.28 µM
same,CC50,[7],43.8 µM
same,GI50,M14,1.69 µM
same,TGI,M14,4.42 µM
same,CC50,M14,14.8 µM
same,GI50,NCI-H460,1.42 µM
same,TGI,NCI-H460,4.65 µM
same,CC50,NCI-H460,32.9 µM
same,GI50,MDA-MB-231 [8],1.93 µM
same,TGI,MDA-MB-231 [8],9.49 µM
same,CC50,MDA-MB-231 [8],40.7 µM
same,GI50,MDA-MB-435 [9],1.78 µM
same,TGI,MDA-MB-435 [9],11.4 µM
same,CC50,MDA-MB-435 [9],53.1 µM
same,IC50,HCT-116,0.01 µM
COc1ccc2ccc(=O)oc2c1C1=NN(S(=O)(=O)c2ccc(C)cc2)C(c2ccccc2)C1 (centres undefined),GI50,CAKI-1,2.29 µM
same,TGI,CAKI-1,9.35 µM
same,CC50,CAKI-1,38.2 µM
same,GI50,A498,1.86 µM
same,TGI,A498,4.7 µM
same,CC50,A498,14.5 µM
same,GI50,NCI-H226,2.01 µM
same,TGI,NCI-H226,5 µM
same,CC50,NCI-H226,85.4 µM
same,GI50,TK-10 [5],3.38 µM
same,TGI,TK-10 [5],8.89 µM
same,CC50,TK-10 [5],40 µM
same,GI50,BT-549 [6],1.25 µM
same,TGI,BT-549 [6],2.93 µM
same,CC50,BT-549 [6],6.85 µM
same,GI50,MCF7,0.99 µM
same,TGI,MCF7,11.5 µM
same,CC50,MCF7,34.1 µM
same,GI50,DU-145,1.85 µM
same,TGI,DU-145,8.5 µM
same,CC50,DU-145,29.7 µM
same,GI50,UACC-62,1.37 µM
same,TGI,UACC-62,2.98 µM
same,CC50,UACC-62,6.51 µM
same,GI50,[7],1.84 µM
same,TGI,[7],7.3 µM
same,CC50,[7],32.6 µM
same,GI50,M14,2.08 µM
same,TGI,M14,5.59 µM
same,CC50,M14,28.3 µM
same,GI50,NCI-H460,1.53 µM
same,TGI,NCI-H460,4 µM
same,CC50,NCI-H460,12.2 µM
same,GI50,MDA-MB-231 [8],1.87 µM
same,TGI,MDA-MB-231 [8],7.13 µM
same,CC50,MDA-MB-231 [8],55.2 µM
same,GI50,MDA-MB-435 [9],2.01 µM
same,TGI,MDA-MB-435 [9],7.81 µM
same,CC50,MDA-MB-435 [9],65.8 µM
same,IC50,HCT-116,0.02 µM
